Key:
Assay type in all cases: cell-based
[1] = biological target: T1, Endothelin receptor type B (Homo sapiens, UniProt P24530); experiment: Binding affinity against human cloned Endothelin B receptor expressed in CHO-K1 cells
T1 sequence (P24530 whole entry): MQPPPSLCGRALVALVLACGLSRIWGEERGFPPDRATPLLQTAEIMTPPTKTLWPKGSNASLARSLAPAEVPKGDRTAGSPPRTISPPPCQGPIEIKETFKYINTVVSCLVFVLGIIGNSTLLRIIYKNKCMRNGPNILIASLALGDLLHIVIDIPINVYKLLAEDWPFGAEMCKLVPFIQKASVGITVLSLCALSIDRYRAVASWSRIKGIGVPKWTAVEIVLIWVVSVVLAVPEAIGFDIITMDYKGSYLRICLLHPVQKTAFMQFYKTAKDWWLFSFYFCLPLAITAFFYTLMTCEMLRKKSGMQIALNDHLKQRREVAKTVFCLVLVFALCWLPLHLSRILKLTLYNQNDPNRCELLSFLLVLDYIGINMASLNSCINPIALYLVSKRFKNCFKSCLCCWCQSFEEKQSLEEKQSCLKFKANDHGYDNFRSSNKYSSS
Summary of the method: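 Radioligand binding to cloned human ETA (Ltk⁻ cells) and ETB (CHO-K1 cells) receptors. […] Selectivity expressed as ETB IC50/ETA IC50.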

Endothelin-1 receptor = biological target: T2, Endothelin-1 receptor (Homo sapiens, UniProt P25101); experiment: Binding affinity against human cloned endothelin A receptor expressed in LTK-cells
T2 sequence (P25101 whole entry): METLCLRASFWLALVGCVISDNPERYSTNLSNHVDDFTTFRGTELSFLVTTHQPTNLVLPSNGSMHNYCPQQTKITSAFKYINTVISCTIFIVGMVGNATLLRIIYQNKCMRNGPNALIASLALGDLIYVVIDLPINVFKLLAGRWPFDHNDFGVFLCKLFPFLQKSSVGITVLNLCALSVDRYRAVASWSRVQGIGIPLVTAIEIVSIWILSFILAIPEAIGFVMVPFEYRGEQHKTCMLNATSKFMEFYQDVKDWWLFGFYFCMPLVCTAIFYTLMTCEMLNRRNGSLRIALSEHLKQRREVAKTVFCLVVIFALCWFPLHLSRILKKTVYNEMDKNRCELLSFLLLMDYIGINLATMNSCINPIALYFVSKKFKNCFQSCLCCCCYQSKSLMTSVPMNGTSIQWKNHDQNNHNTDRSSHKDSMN
Summary of the method: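 Radioligand binding to cloned human ETA (Ltk⁻ cells) and ETB (CHO-K1 cells) receptors. Selectivity expressed as ETB IC50/ETA IC50.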

[2] = biological target: T1, Endothelin receptor type B; experiment: Inhibition of Endothelin B receptor mediated (ET-3) release of arachidonic acid from human cloned receptors expressed in CHO-K1 cells
Summary of the method: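 Arachidonic acid release assay. ETA: rabbit renal artery vascular smooth muscle cells stimulated with ET-1. ETB: recombinant human receptors in CHO-K1 cells stimulated with ET-3.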

SMILES	IC50 [1] [µM]	IC50 (Endothelin-1 receptor) [µM]	IC50 [2] [µM]
COc1ccc(C2OC(=O)C(c3ccc4c(c3)OCO4)=C2Cc2cc(OC)c(OC)c(OC)c2)cc1 (stereo unspecified)	> 25	–	–
COc1ccc(C2(O)OC(=O)C(c3ccc4c(c3)OCO4)=C2Cc2ccc(OC)c(C)c2)cc1 (stereo unspecified)	1.14	–	–
COc1ccc(C2(O)OC(=O)C(c3ccc4c(c3)OCO4)=C2Cc2ccc(Cl)c(Cl)c2)cc1 (stereo unspecified)	> 2.5	0.15	–
COc1ccc(C2(O)OC(=O)C(c3ccc4c(c3)OCO4)=C2Cc2ccc3ccccc3c2)cc1 (stereo unspecified)	> 2.5	0.014	–
CC(C)Oc1ccc(C2(O)OC(=O)C(c3ccc4c(c3)OCO4)=C2Cc2ccccc2)cc1 (stereo unspecified)	11	1.15	–
CCc1ccc(C2(O)OC(=O)C(c3ccc4c(c3)OCO4)=C2Cc2ccccc2)cc1 (stereo unspecified)	> 2.5	0.63	–
COc1ccc(C2(O)OC(=O)C(c3cccc(OC)c3)=C2Cc2ccccc2)cc1 (stereo unspecified)	12	0.09	–
COc1ccc(C2(O)OC(=O)C(c3ccc4c(c3)OCO4)=C2Cc2cccc(C(F)(F)F)c2)cc1 (stereo unspecified)	> 2.5	0.043	–
COc1ccc(C2(O)OC(=O)C(c3ccc4c(c3)OCO4)=C2Cc2cccc3c2CCc2ccccc2C3=O)cc1 (stereo unspecified)	10	16	–
COc1ccc(C2(O)OC(=O)C(c3ccc4c(c3)OCO4)=C2CC2CCCCC2)cc1 (stereo unspecified)	0.225	0.013	–
COc1cc(C2(O)OC(=O)C(c3ccc4c(c3)OCO4)=C2Cc2ccccc2)cc(OC)c1OC (stereo unspecified)	4.5	0.025	–
COc1ccc(C2(O)OC(=O)C(c3cc(OC)ccc3OC)=C2Cc2ccccc2)cc1 (stereo unspecified)	> 2.5	0.24	–
COc1ccc(C2(O)OC(=O)C(c3ccc4c(c3)OCO4)=C2Cc2ccc(C)cc2)cc1 (stereo unspecified)	> 2.5	–	–
COC(=O)c1ccc(C2(O)OC(=O)C(c3ccc4c(c3)OCO4)=C2Cc2ccccc2)cc1 (stereo unspecified)	> 2.5	0.4	–
COc1ccccc1C1(O)OC(=O)C(c2ccc3c(c2)OCO3)=C1Cc1ccccc1 (stereo unspecified)	> 2.5	0.48	–
COc1ccc(CC2=C(c3ccc(OC)cc3)C(=O)OC2(O)c2ccc(OC)cc2)cc1 (stereo unspecified)	9	–	–
COc1ccc(C2(O)OC(=O)C(c3cc(OC)c(OC)c(OC)c3)=C2Cc2ccccc2)cc1 (stereo unspecified)	1.6	1.3	–
COc1ccc(C(=O)/C(Cc2cc(OC)c(OC)c(OC)c2)=C(\C(=O)O)c2cc(OC)c3c(c2)OCO3)cc1C	–	–	0.068
COc1ccc(CC2=C(c3ccc(C)cc3)C(=O)OC2(O)c2ccc(OC)cc2)cc1 (stereo unspecified)	> 2.5	–	–
COc1cccc(C2(O)OC(=O)C(c3ccc4c(c3)OCO4)=C2Cc2ccccc2)c1 (stereo unspecified)	18	0.5	–

Second part, the molecule after the results:

IC50 [1] [µM]	IC50 (Endothelin-1 receptor) [µM]	IC50 [2] [µM]	SMILES
–	0.011	–	COc1ccc(C2(O)OC(=O)C(c3ccc4c(c3)OCO4)=C2Cc2cccc(OC)c2OC)cc1 (stereo unspecified)
–	0.011	–	COC(=O)c1ccc(CC2=C(c3ccc4c(c3)OCO4)C(=O)OC2(O)c2ccc(OC)cc2)cc1 (stereo unspecified)
–	0.0014	–	COc1ccc(C2(O)OC(=O)C(c3ccc4c(c3)OCO4)=C2Cc2ccc(OC)c(OC)c2)cc1 (stereo unspecified)
–	0.0021	–	COc1ccc(C2(O)OC(=O)C(c3ccc4c(c3)OCO4)=C2Cc2cc(OC)ccc2OC)cc1 (stereo unspecified)
–	0.0085	–	COC(=O)c1cccc(CC2=C(c3ccc4c(c3)OCO4)C(=O)OC2(O)c2ccc(OC)cc2)c1 (stereo unspecified)
–	0.012	–	COc1ccc(C2(O)OC(=O)C(c3ccc4c(c3)OCO4)=C2Cc2ccccc2)cc1C (stereo unspecified)
–	0.0017	–	COc1ccc(C2(O)OC(=O)C(c3ccc4c(c3)OCO4)=C2Cc2cc(OC)cc(OC)c2)cc1 (stereo unspecified)
18	0.011	–	COc1ccc(C2(O)OC(=O)C(c3ccc4c(c3)OCO4)=C2Cc2ccccc2)cc1OC (stereo unspecified)
> 2.5	0.0039	–	COc1ccc(C2(O)OC(=O)C(c3ccc4c(c3)OCO4)=C2Cc2ccc(SC)cc2)cc1 (stereo unspecified)
0.63	0.01	–	COc1ccc(C2(O)OC(=O)C(c3ccc4c(c3)OCO4)=C2CC2CCCC2)cc1 (stereo unspecified)
0.26	0.003	–	COc1ccc(C2(O)OC(=O)C(c3ccc4c(c3)OCO4)=C2Cc2cccc(OC)c2)cc1 (stereo unspecified)
> 0.25	0.008	–	COc1ccc(C2(O)OC(=O)C(c3ccc4c(c3)OCO4)=C2Cc2ccc(O)cc2)cc1 (stereo unspecified)
